Assay results reported in ChEMBL document CHEMBL4266019, “Discovery and Structure-Activity-Relationship Study of N-Alkyl-5-hydroxypyrimidinone Carboxamides as Novel Antitubercular Agents Targeting Decaprenylphosphoryl-β-d-ribose 2'-Oxidase” (J Med Chem, 2018).
Values after ≈ are worked out from the molar mass of the structure shown. Active and inactive are the calls of the source. The calls are words filed in the database; no cut-off is given here.

Key:
HepG2 [1] = assay: Cytotoxicity against human HepG2 cells in presence of glucose; type: cell-based
How it was run: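 HepG2 cells tested in DMEM/10% FBS supplemented with glucose.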

HepG2 [2] = assay: Cytotoxicity against human HepG2 cells in presence of galactose; type: cell-based
How it was run: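 HepG2 cells tested in DMEM/10% FBS containing galactose.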

[3] = system: Mycobacterium tuberculosis; assay: Antitubercular activity against Mycobacterium tuberculosis H37Rv after 7 to 14 days in presence of GAST medium by two fold serial dilution method; type: functional
How it was run: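 MIC in GAST (glycerol/alanine/salts/Tween 80 defined medium), strain H37Rv; screening hits tested as duplicate 12-point MIC determinations with MgCl2 at 0.06, 6 or 60 mM.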

[4] = system: Mycobacterium tuberculosis; assay: Antitubercular activity against Mycobacterium tuberculosis H37Rv assessed as induction of DNA damage by precA-LUX/pradA-LUX reporter-gene assay; type: functional, organism-based
How it was run: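 DNA-damage read-out: induction of the recA and radA promoters measured as luminescence in H37Rv precA-LUX and pradA-LUX reporter strains.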

[5] = system: Mycobacterium tuberculosis; assay: Bactericidal activity against Mycobacterium tuberculosis H37Rv under aerobic condition after 7 days; type: functional, organism-based
How it was run: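 Log-phase H37Rv (OD650 0.2) diluted 1000-fold in 7H9/ADC and exposed to 1×, 5×, 10×, 20× and 50× MIC in duplicate. Sampled at days 1, 2, 4 and 7; CFU counted on 7H11/OADC plates.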

[6] = biological target: T1, Decaprenylphosphoryl-beta-D-ribose oxidase (Mycobacterium tuberculosis (strain ATCC 25618 / H37Rv)) (UniProt P9WJF1); assay: Inhibition of DprE1 in Mycobacterium tuberculosis H37Rv assessed as bacterial growth inhibition after 4 weeks
T1 sequence (whole entry): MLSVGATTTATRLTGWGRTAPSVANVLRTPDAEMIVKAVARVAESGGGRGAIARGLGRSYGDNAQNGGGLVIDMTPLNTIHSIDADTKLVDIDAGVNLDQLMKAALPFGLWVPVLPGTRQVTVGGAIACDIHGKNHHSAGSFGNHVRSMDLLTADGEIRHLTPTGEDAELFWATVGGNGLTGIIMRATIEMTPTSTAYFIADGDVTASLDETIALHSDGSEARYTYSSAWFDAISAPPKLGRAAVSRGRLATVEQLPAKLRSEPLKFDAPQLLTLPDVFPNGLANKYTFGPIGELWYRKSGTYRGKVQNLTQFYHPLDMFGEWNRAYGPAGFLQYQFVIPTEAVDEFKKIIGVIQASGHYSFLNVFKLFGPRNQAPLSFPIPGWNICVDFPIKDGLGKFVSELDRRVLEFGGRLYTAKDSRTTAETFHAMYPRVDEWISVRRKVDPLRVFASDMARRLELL

[7] = system: Mycobacterium tuberculosis; assay: Bactericidal activity against Mycobacterium tuberculosis H37Rv under anaerobic condition at 1 to 50 fold MIC after 7 days; type: functional, organism-based
How it was run: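 Anaerobic H37Rv from the self-generated oxygen-depletion (Wayne) model exposed to 1×, 5×, 10×, 20× and 50× MIC in an anaerobic chamber for 7 days. CFU counted on 7H11/OADC plates.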

SMILES | IC50 (HepG2 [1]) [µM] | IC50 (HepG2 [2]) [µM] | further results
Cn1c(Cc2ccccc2C(F)(F)F)nc(C(=O)NCc2ccc3c(c2)OCO3)c(O)c1=O | > 100 | > 100 | 
Cn1c(Cc2ccccc2C(F)(F)F)nc(C(=O)NCc2ccccc2F)c(O)c1=O | > 100 | > 100 | 
Cn1c(Cc2ccccc2C(F)(F)F)nc(C(=O)NCc2cccnc2)c(O)c1=O | > 100 | > 100 | 
Cn1c(Cc2ccccc2C(F)(F)F)nc(C(=O)NCc2ccccc2)c(O)c1=O | > 100 | > 100 | MIC [3]: 0.4 to 0.59 µM; Activity [4]: inactive; Activity [5]: Dose-dependent effect; MIC [6]: 3.13 µM (≈ 1.31 µg/mL); Activity [7]: inactive
COc1c(C(=O)NCc2ccccc2)nc(Cc2ccccc2C(F)(F)F)n(C)c1=O | > 100 | > 100 | 
CCn1c(Cc2ccccc2C(F)(F)F)nc(C(=O)NCc2ccccc2)c(O)c1=O | > 100 | > 100 | 
Cn1c(Cc2ccccc2)nc(C(=O)NCc2ccccc2)c(O)c1=O | > 100 | > 100 | 
Cn1c(Cc2ccccc2C(F)(F)F)nc(C(=O)Nc2ccccc2)c(O)c1=O | > 100 | > 100 | 
Cn1c(Cc2ccccc2C(F)(F)F)nc(C(=O)NCc2ccc(F)cc2)c(O)c1=O | > 100 | > 100 | 
CN(Cc1ccccc1)C(=O)c1nc(Cc2ccccc2C(F)(F)F)n(C)c(=O)c1O | > 100 | > 100 | 
CC(NC(=O)c1nc(Cc2ccccc2C(F)(F)F)n(C)c(=O)c1O)c1ccccc1 (configuration not stated) | > 100 | > 100 | 
Cn1c(Cc2ccccc2C(F)(F)F)nc(C(=O)NCc2ccccn2)c(O)c1=O | > 100 | > 100 | 
O=C(NCc1ccccc1)c1nc(Cc2ccccc2C(F)(F)F)[nH]c(=O)c1O | > 100 | > 100 | 
Cn1c(Cc2ccccc2C(F)(F)F)nc(C(=O)CCc2ccccc2)c(O)c1=O | > 100 | > 100 | 
Cn1c(Cc2ccccc2C(F)(F)F)nc(C(=O)NCC2CCCCC2)c(O)c1=O | > 100 | > 100 | 
CC(c1ccccc1C(F)(F)F)c1nc(C(=O)NCc2ccccc2)c(O)c(=O)n1C (configuration not stated) | > 100 | > 100 | 
